This is a sample that favours compounds with a hit; in the whole collection about 9.8% have one here.
WT yeast gro inh – growth inhibition of WT strain, primary screen, mitochondrial fusion inhibitor project, WT and mutant strains, chemical genetic; mitochondrial fusion phenotypic screen; inhibition, % at 10 µM; 2.1% of 190,000 active; in the data active means inhibition above about 58%; tested in S. cerevisiae
L major viab – Leishmania major promastigote growth inhibition, primary screen; inhibition, % at 10 µM; Leishmania major promastigotes, resazurin fluorescence viability; 9% of 200,000 active; AID 1063, 2008; in the data active means inhibition above about 50%;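 further: promastigotes grown with compound for 44 hours at 28 °C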
Rad51 HR inh – human RAD51 strand exchange inhibitors, primary screen, biochemical, fluorescence | AID 1385, 2008 | DNA repair protein RAD51 homolog 1 (Homo sapiens), Q06609 | hRad51 DNA strand exchange, fluorescence dequenching | inhibition, % at 10 µM | 0.085% of 200,000 active;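 active means inhibition above 40% at the single screening dose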
Target sequence (Q06609 whole entry, looked up): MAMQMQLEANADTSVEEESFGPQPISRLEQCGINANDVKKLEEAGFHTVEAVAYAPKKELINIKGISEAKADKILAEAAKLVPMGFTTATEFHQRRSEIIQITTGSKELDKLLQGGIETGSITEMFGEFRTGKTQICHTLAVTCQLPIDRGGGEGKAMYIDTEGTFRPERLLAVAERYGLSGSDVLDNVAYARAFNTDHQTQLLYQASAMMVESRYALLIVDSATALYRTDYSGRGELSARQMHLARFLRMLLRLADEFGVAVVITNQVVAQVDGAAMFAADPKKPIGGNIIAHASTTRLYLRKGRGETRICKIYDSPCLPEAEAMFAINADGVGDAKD
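Test system: preformed human Rad51 ssDNA filaments; also added: Donor/quencher-labelled 47-bp dsDNA substrate; doses: 10 µM final, single point; times: 37 °C 15-min filament assembly, 30-min compound preincubation, 15-min exchange; detection: FRET fluorescence dequenching, excitation 485 nm, emission 520 nm; read-out basis: Fluorescence-based percent inhibition, control- and blank-normalised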
PMI activator – activators of human PMI, primary screen, biochemical, fluorescence intensity, near-Km mannose 6-phosphate | activation factor at 20 µM | AID 1214, 2008 | purified human PMI, coupled resazurin fluorescence, 20 min; hits give high values; 1 = vehicle control, 0 substrate-free wells | Mannose-6-phosphate isomerase (Homo sapiens), P34949 | 0.005% of 190,000 active;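 active means activation factor of 2 or more at 20 µM, relative to plate controls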
PMI act hi M6P – human PMI activators, high substrate, primary screen, biochemical, fluorescence intensity, near-saturating mannose 6-phosphate | activation factor at 20 µM | Mannose-6-phosphate isomerase (Homo sapiens), P34949 | coupled PMI enzyme assay, resazurin fluorescence, 20 min; hits give high values; 1 = untreated enzyme, 0 = substrate-free blank | 0.34% of 190,000 active | AID 1216, 2008;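 active means activation factor of 2 or more at 20 µM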
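Test system: human phosphomannose isomerase with PGI, G6PDH, diaphorase coupling enzymes / Doses: 20 µM compound, 1% DMSO / Times: enzyme reaction with compound 20 min at room temperature / Measured by: Diaphorase-driven resazurin-to-resorufin fluorescence, excitation 544, emission 590 nm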
m-calpain inh – inhibitors of pig calpain II, primary screen, biochemical, fluorogenic peptide substrate, 1536-well. purified calpain II, 30 min. inhibition, % at 16 µM. 0.37% of 220,000 active;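 active means inhibition above about 50%, limit read from the data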
Hits are given with their value.

What do the screens show for `COc1ccccc1NC(=S)NCCc1ccc(Cl)cc1`?
WT yeast gro inh: inactive; L major viab: inactive; Rad51 HR inh: inactive; PMI activator: inactive; PMI act hi M6P: inactive; m-calpain inh: inactive

How did O=c1c(Cl)c(Nc2cccc(Cl)c2)cnn1-c1nc2ccccc2s1 do in these assays?
WT yeast gro inh: inactive; L major viab: 56; Rad51 HR inh: inactive; PMI activator: inactive; PMI act hi M6P: inactive; m-calpain inh: inactive

How did COC(=O)C1=NNC2(c3ccc(C)cc3)C(=O)N(c3ccc(C)cc3)C(=O)C12 (stereo not drawn) do in these assays?
WT yeast gro inh: inactive; L major viab: inactive; Rad51 HR inh: inactive; PMI activator: inactive; PMI act hi M6P: inactive; m-calpain inh: inactive

How did CCC(C)C(NC(N)=O)C(=O)Nc1ccc(OCc2ccccc2)cc1 (stereo not drawn) do in these assays?
Rad51 HR inh: inactive; m-calpain inh: inactive

How did O=C(CNC(=O)c1ccc(S(=O)(=O)N2CCCC2)cc1)N/N=C/c1ccc(Cl)cc1 do in these assays?
WT yeast gro inh: inactive; L major viab: 90.9; Rad51 HR inh: inactive; PMI activator: inactive; PMI act hi M6P: inactive; m-calpain inh: inactive

What do the screens show for `COc1ccc(NC(=O)Cc2coc3ccc4ccccc4c23)cc1S(=O)(=O)N1CCOCC1`?
WT yeast gro inh: inactive; L major viab: 78; Rad51 HR inh: inactive; PMI activator: inactive; PMI act hi M6P: inactive; m-calpain inh: inactive

Results for COc1cccc(/C=N/NC(=O)C(=O)Nc2ccccc2OC(F)(F)C(F)F)c1O ?
WT yeast gro inh: inactive; L major viab: 97; PMI activator: inactive; PMI act hi M6P: inactive; m-calpain inh: inactive

Results for O=C(CSc1nc(-c2ccccc2F)nc2nc[nH]c12)Nc1c(Cl)cc(Cl)cc1Cl ?
WT yeast gro inh: inactive; L major viab: inactive; Rad51 HR inh: inactive; PMI activator: inactive; PMI act hi M6P: inactive; m-calpain inh: inactive

How did CCCCOc1ccc(Cc2cnc(N)nc2N)cc1 do in these assays?
Rad51 HR inh: inactive; m-calpain inh: inactive

What do the screens show for `Cc1ccsc1/C=N/N1CCN(c2ccccc2)CC1`?
WT yeast gro inh: inactive; L major viab: 53; Rad51 HR inh: inactive; PMI activator: inactive; PMI act hi M6P: inactive; m-calpain inh: inactive

What do the screens show for `COc1cccc(-n2nnc3c(=O)n(CC(=O)N4CCCc5ccccc54)cnc32)c1`?
WT yeast gro inh: inactive; L major viab: 71; Rad51 HR inh: inactive; PMI activator: inactive; PMI act hi M6P: inactive; m-calpain inh: inactive

Results for O=C1CCCS(=O)(=O)c2ccccc21 ?
WT yeast gro inh: inactive; L major viab: inactive; Rad51 HR inh: inactive; PMI activator: inactive; PMI act hi M6P: inactive; m-calpain inh: inactive

What do the screens show for `C=CCn1c(SCC(=O)Nc2ccc(-c3nc4ccc(C)cc4s3)cc2)nnc1-c1ccncc1`?
WT yeast gro inh: inactive; L major viab: 50.0; Rad51 HR inh: inactive; PMI activator: inactive; PMI act hi M6P: inactive; m-calpain inh: inactive

What do the screens show for `Cc1nnc(Cl)c2nn(-c3ccccc3F)c(C)c12`?
WT yeast gro inh: inactive; L major viab: inactive; PMI activator: inactive; PMI act hi M6P: inactive; m-calpain inh: inactive

Results for CCO[C@@H]1OC(C(=O)O)=C[C@H](c2ccc3c(c2)OCO3)[C@H]1CCCO ?
WT yeast gro inh: inactive; L major viab: inactive; Rad51 HR inh: inactive; PMI activator: inactive; PMI act hi M6P: inactive; m-calpain inh: inactive

Results for CC(=O)NC1(C(F)(F)F)C(=O)Nc2c1c(=O)[nH]c(=O)n2CCc1ccccc1 (stereo not drawn) ?
Rad51 HR inh: inactive; m-calpain inh: inactive

How did Cc1nc(N2CCN(Cc3ccc4c(c3)OCO4)CC2)nc2c1C(=O)CC(c1ccco1)C2 (stereo not drawn) do in these assays?
WT yeast gro inh: inactive; L major viab: inactive; Rad51 HR inh: inactive; PMI activator: inactive; PMI act hi M6P: inactive; m-calpain inh: 67.3

How did O=C(/C=C/c1cn(-c2ccccc2)nc1-c1cccc(Cl)c1)N1CCN(c2ccccn2)CC1 do in these assays?
WT yeast gro inh: inactive; L major viab: inactive; Rad51 HR inh: inactive; PMI activator: inactive; PMI act hi M6P: inactive; m-calpain inh: inactive

How did Cc1onc(-c2c(Cl)cccc2Cl)c1COC(=O)c1ccc(Cl)cc1[N+](=O)[O-] do in these assays?
Rad51 HR inh: inactive; m-calpain inh: inactive

Results for COc1ccccc1CN(Cc1nc2ccccc2c(=O)[nH]1)C(=O)Nc1cccc(C)c1 ?
WT yeast gro inh: inactive; L major viab: 86; Rad51 HR inh: inactive; PMI activator: inactive; PMI act hi M6P: inactive; m-calpain inh: inactive

How did CCCC(=O)NC(NC(=S)Nc1ccc(N=Nc2ccccc2)cc1)C(Cl)(Cl)Cl (stereo not drawn) do in these assays?
WT yeast gro inh: inactive; L major viab: 56.6; Rad51 HR inh: inactive; PMI activator: inactive; PMI act hi M6P: inactive; m-calpain inh: inactive

How did CCCn1c(SCC(=O)N2CCCC(C)C2)nnc1-c1cccnc1 (stereo not drawn) do in these assays?
WT yeast gro inh: inactive; L major viab: inactive; Rad51 HR inh: inactive; PMI activator: inactive; PMI act hi M6P: inactive; m-calpain inh: inactive

Results for CS(=O)(=O)c1ccc2nc(NC(=O)Cc3ccccc3)sc2c1 ?
WT yeast gro inh: inactive; L major viab: inactive; PMI activator: inactive; PMI act hi M6P: inactive; m-calpain inh: inactive

How did CNc1ccccc1C(C)(C)c1cc(-c2cccc(OC)c2)no1 do in these assays?
WT yeast gro inh: 63; L major viab: inactive; Rad51 HR inh: inactive; PMI activator: inactive; PMI act hi M6P: inactive; m-calpain inh: inactive

How did CCN(CC)S(=O)(=O)c1ccc(/C=C/C(=O)Nc2ccc(Br)cc2F)cc1 do in these assays?
WT yeast gro inh: inactive; L major viab: 99; Rad51 HR inh: inactive; PMI activator: inactive; PMI act hi M6P: inactive; m-calpain inh: inactive

What do the screens show for `Cc1ccc2nc(C3CCCN3Cc3nc(CCC(C)C)no3)[nH]c2c1` (stereo not drawn)?
WT yeast gro inh: inactive; L major viab: inactive; PMI activator: inactive; PMI act hi M6P: inactive; m-calpain inh: inactive

How did O=C(Nc1ccc2c(c1)CCC2)c1cccc(F)c1 do in these assays?
WT yeast gro inh: inactive; L major viab: 83; Rad51 HR inh: inactive; PMI activator: inactive; PMI act hi M6P: inactive; m-calpain inh: inactive

What do the screens show for `Cc1nc2ccc(-c3nc4cc(N)ccc4o3)cc2[nH]1`?
WT yeast gro inh: inactive; L major viab: 53; Rad51 HR inh: inactive; PMI activator: inactive; PMI act hi M6P: inactive; m-calpain inh: inactive

What do the screens show for `O=C(COc1ccc(Cl)cc1Cl)NNC(=S)NCc1ccco1`?
WT yeast gro inh: 76; L major viab: inactive; Rad51 HR inh: inactive; PMI activator: inactive; PMI act hi M6P: inactive; m-calpain inh: inactive
